Experimental data from different studies.
Protocols differ between the studies behind these lines. pIC50: −log10 of the molar value.
Target: Cytochrome P450 1A2 (CYP1A2, Homo sapiens, UniProt P05177)

SMILES	assay	test system	setting	quantity	result
C=CC(=O)Nc1cc(Nc2nccc(Nc3cc(Cl)c(F)cc3C(C)(C)O)n2)c(OC)cc1N1CC[C@@H](N(C)C)C1	enzyme activity, inhibitor	human, liver microsomes	10 µM	inhibition	< 20%
Cc1ccc(C(=O)N2CCOC[C@H]2Cc2cccc(-n3nccn3)c2)c(-n2nccn2)c1	enzyme activity, inhibitor	human, liver microsomes	100 µM	inhibition	23%
CON=C(N)c1ccc(-c2ccc(-c3ccc(C(N)=NOC)cc3)o2)cc1	enzyme activity, substrate			Km	400 nM
Nc1nc(N)c2nc(CNc3ccc(C(=O)N4CCC(C(=O)O)CC4)cc3)cnc2n1	enzyme activity, inhibitor, luciferase		10 µM	inhibition	-33.3%
N=C(N)NCc1ccc(NC(=O)C23CCC(C(=O)Nc4ccc(C5=CCN(C(=N)N)CC5)cc4)(CC2)CC3)cc1	enzyme activity, inhibitor	liver microsomes	10 µM	inhibition	0%
CC(=O)N1CCN(c2ccc(OCC3COC(Cn4ccnc4)(c4ccc(Cl)cc4Cl)O3)cc2)CC1 (stereo not drawn)	enzyme activity, inhibitor	human, liver microsomes	1 µM	inhibition	-6%
COc1ccc(CNC(=O)c2ccc(CNCc3cnc4nc(N)nc(N)c4n3)cc2)cc1	enzyme activity, inhibitor, luciferase		10 µM	inhibition	-18.9%
O=C(Nc1c2c(cc3c1CCC3)CCC2)NS(=O)(=O)/C=C/c1nccs1	enzyme activity, inhibitor	human, liver microsomes	10 µM, pH 7.4	inhibition	9.5%
Cc1cccc(F)c1N1CCC(N2Cc3cn(CC(C)(F)F)nc3N(Cc3ccccc3C(F)(F)F)C2=O)CC1	enzyme activity, inhibitor	human, liver microsomes		pIC50	< 5.00
COc1ccc(Oc2ccc(CNCc3cnc4nc(N)nc(N)c4n3)cc2)cc1	enzyme activity, inhibitor, luciferase		10 µM	inhibition	-5.44%
O=C(N[C@H](Cc1c[nH]c2ccccc12)C(=O)Nc1ccncc1)c1ccc(-c2cc(F)ccc2F)cc1F	enzyme activity, inhibitor	human, liver microsomes	1 µM	inhibition	3%
COc1ccc(Oc2ccc(CN(Cc3ccccc3)Cc3cnc4nc(N)nc(N)c4n3)cc2)cc1	enzyme activity, inhibitor, luciferase		10 µM	inhibition	-21.8%
C=C[C@H]1C[N@@]2CC[C@H]1C[C@@H]2[C@@H](O)c1ccnc2ccc(OC)cc12	enzyme activity, inhibitor	human, liver microsomes	10 µM	inhibition	-5%
N=C(N)N1CC=C(c2coc(C(=O)Nc3ccc(C4=CCN(C(=N)N)CC4)c(F)c3)c2)CC1	enzyme activity, inhibitor	liver microsomes	10 µM	inhibition	0%
N[C@@H](COCc1ccccc1)C(=O)Nc1nc2ccc(OC(F)(F)F)cc2s1	metabolic stability	human, liver microsomes	1 µM, 0 h, pH 7.4	compound remaining	100%
CC1(CO)C(O[C@@H]2O[C@H](C(=O)O)[C@@H](O)[C@H](O)[C@H]2O)CC[C@@]2(C)C1CC[C@]1(C)C2CC=C2[C@H]3CC(C)(C)[C@H](O)[C@@H](O)[C@]3(CO)[C@H](O)C[C@]21C (stereo partly drawn)	enzyme activity, inhibitor, mass spectrometry	human, liver microsomes		IC50	> 90 µg/mL
COc1ccc(CNC(=O)c2ccc(CNCc3cnc4nc(N)nc(N)c4n3)cc2)cc1OC	enzyme activity, inhibitor, luciferase		10 µM	inhibition	-18.2%
CCc1cc(/C(C)=N/OCc2ccc(C3CCCCC3)c(C(F)(F)F)c2)ccc1CN1CC(C(=O)O)C1	enzyme activity, inhibitor	human, liver microsomes	200 µM, 20 min	inhibition	-193%
